From ChEMBL document CHEMBL1828573, “Synthesis and biological evaluation of the glycoside (25R)-3β,16β-diacetoxy-22-oxocholest-5-en-26-yl β-d-glucopyranoside: a selective anticancer agent in cervicouterine cell lines” (Eur J Med Chem, 2011)
One block for each compound: values may come before it. Calls of active or inactive are those of the source. No cut-off for these calls is given here.

Legend:
Ca-Ski [1] = experiment: Induction of apoptosis in human CaSki cells assessed as increase in cell nuclei released from broken cell at 29.5 to 33.9 uM after 24 hrs using propidium iodine staining by flow cytometry; format: functional, cell-based
In short: (§1)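 Seeded at 10^5 cells/mL and grown 24 h, then exposed to 33.9 or 29.5 µM. Harvested with versene and fixed/permeabilized in 50% methanol in PBS. Treated with RNase (2.5 U/mL), stained with propidium iodide (0.2 mg/mL), DNA content analysed by G1, S, G2/M and SubG1.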

Ca-Ski [2] = experiment: Cell cycle arrest at S-phase in human CaSki cells at 29.5 to 33.9 uM after 24 hrs using propidium iodine staining by flow cytometry; format: functional, cell-based; in short: as §1
ViBo [3] = experiment: Induction of apoptosis in human ViBo cells assessed as DNA fragmentation at IC50 after 24 hrs by TUNEL assay; format: functional, cell-based
[4] = Cell cycle arrest at G2/M-phase in human ViBo cells at 29.5 to 33.9 uM after 24 hrs using propidium iodine staining by flow cytometry; format: functional, cell-based; in short: as §1
[5] = Cytotoxicity against human PHA-stimulated lymphocytes assessed as LDH release at 33.9 uM after 72 hrs by spectrophotometry; format: cell-based; settings: lymphocyte
In short: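 Lymphocytes exposed to compound or ethanol (10 µL/mL); PHA-activated lymphocytes (15 µL/mL) served as control. After 72 h, LDH released into the culture supernatant measured. Mean ± S.D. of three independent experiments with three repetitions.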

HeLa [6] = experiment: Antiproliferative activity human HeLa cells after 24 hrs by crystal violet staining; format: functional, cell-based
In short: (§2)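 Cells in RPMI-1640 with 5% newborn calf serum, 37 °C, 5% CO2, exponential phase. Seeded at 7500 cells/well and grown 24 h, then exposed over a concentration range in ethanol vehicle; controls got 1% ethanol. After 24 h, crystal violet staining with absorbance at 590 nm. IC50 taken from the decrease in cell population.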

HeLa [7] = experiment: Induction of apoptosis in human HeLa cells assessed as induction of active caspase-3 expression at 29.5 to 33.9 uM using FITC/DAPI staining by epifluorescence microscopy; format: functional, cell-based
In short: (§3)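 Seeded at 5 × 10^4 cells/mL in RPMI-1640 with 5% NCS for 24 h, then treated with 33.9 or 29.5 µM. Formaldehyde fixation 15 min, 0.5% Triton X-100 permeabilization, blocking. Rabbit anti-active caspase-3 (1:50), then FITC goat anti-rabbit (1:200). DAPI counterstain; fluorescence microscopy.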

PBMC [8] = experiment: Antiproliferative activity human PBMC assessed as non-proliferating cells at 33.9 uM after 72 hrs using FITC-A staining by flow cytometry; format: cell-based
In short: (§4)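 Enriched lymphocytes from one healthy donor: non-adherent cells kept after 1 h at 37 °C. Labelled with CFSE for 15 min at room temperature in the dark, quenched with NCS, washed. Plated at 2 × 10^5 cells/well, unstimulated, PHA-stimulated or treated, with ethanol 1% vehicle control. Five replicates, 72 h at 37 °C. Then 1% formaldehyde fixation and flow cytometry, ≥20,000 events.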

HeLa [9] = experiment: Cell cycle arrest at G2/M-phase in human HeLa cells at 29.5 to 33.9 uM after 24 hrs using propidium iodine staining by flow cytometry; format: functional, cell-based; in short: as §1
ViBo [10] = experiment: Induction of apoptosis in human ViBo cells assessed as induction of active caspase-3 expression at 29.5 to 33.9 uM using FITC/DAPI staining by epifluorescence microscopy; format: functional, cell-based; in short: as §3
Ca-Ski [11] = experiment: Induction of apoptosis in human CaSki cells assessed as DNA fragmentation at IC50 after 24 hrs by TUNEL assay; format: functional, cell-based
[12] = Cell cycle arrest at S-phase in human ViBo cells at 29.5 to 33.9 uM after 24 hrs using propidium iodine staining by flow cytometry; format: functional, cell-based; in short: as §1
Ca-Ski [13] = experiment: Cell cycle arrest at G2/M-phase in human CaSki cells at 29.5 to 33.9 uM after 24 hrs using propidium iodine staining by flow cytometry; format: functional, cell-based; in short: as §1
Ca-Ski [14] = experiment: Cytotoxicity against human CaSki cells assessed as LDH release at IC50 after 24 hrs by spectrophotometry; format: functional
HeLa [15] = experiment: Cell cycle arrest at S-phase in human HeLa cells at 29.5 to 33.9 uM after 24 hrs using propidium iodine staining by flow cytometry; format: functional, cell-based; in short: as §1
Ca-Ski [16] = experiment: Cell cycle arrest at G1-phase in human CaSki cells at 29.5 to 33.9 uM after 24 hrs using propidium iodine staining by flow cytometry; format: functional, cell-based; in short: as §1
HeLa [17] = experiment: Cytotoxicity against human HeLa cells assessed as LDH release at IC50 after 24 hrs by spectrophotometry; format: functional
[18] = Cytotoxicity against human ViBo cells assessed as LDH release at IC50 after 24 hrs by spectrophotometry; format: functional
Ca-Ski [19] = experiment: Antiproliferative activity human CaSki cells after 24 hrs by crystal violet staining; format: functional, cell-based; in short: as §2
Ca-Ski [20] = experiment: Induction of apoptosis in human CaSki cells assessed as decrease in DNA level at 29.5 to 33.9 uM after 24 hrs using propidium iodine staining by flow cytometry; format: functional, cell-based; in short: as §1
HeLa [21] = experiment: Induction of apoptosis in human HeLa cells assessed as DNA fragmentation at IC50 after 24 hrs by TUNEL assay; format: functional, cell-based
[22] = Antiproliferative activity human ViBo cells after 24 hrs by crystal violet staining; format: functional, cell-based; in short: as §2
Ca-Ski [23] = experiment: Induction of apoptosis in human CaSki cells assessed as induction of active caspase-3 expression at 29.5 to 33.9 uM using FITC/DAPI staining by epifluorescence microscopy; format: functional, cell-based; in short: as §3
PBMC [24] = experiment: Antiproliferative activity human PBMC assessed as proliferating cells at 33.9 uM after 72 hrs using FITC-A staining by flow cytometry; format: cell-based; in short: as §4

IC50 (HeLa [6]): 29.5 µM
Structure (SMILES): CC(=O)O[C@H]1CC[C@@]2(C)C(=CC[C@H]3[C@@H]4C[C@H](OC(C)=O)[C@H]([C@H](C)C(=O)CC[C@@H](C)CO[C@@H]5O[C@H](CO)[C@@H](O)[C@H](O)[C@H]5O)[C@@]4(C)CC[C@@H]32)C1
Activity (Ca-Ski [1]): Active | Activity (Ca-Ski [2]): inactive | Activity (ViBo [3]): Active | Activity [4]: Active | Activity [5]: Non-toxic | Activity (HeLa [7]): Active | Activity (PBMC [8]): 27.91% | Activity (HeLa [9]): Active | Activity (ViBo [10]): Active | Activity (Ca-Ski [11]): Active | Activity [12]: Active | Activity (Ca-Ski [13]): inactive | Activity (Ca-Ski [14]): 1% | Activity (HeLa [15]): Active | Activity (Ca-Ski [16]): inactive | Activity (HeLa [17]): 6% | Activity [18]: 11% | Activity (Ca-Ski [19]): Dose-dependent effect | IC50 (Ca-Ski [19]): 33.9 µM | Activity (Ca-Ski [20]): Active | Activity (HeLa [21]): Active | IC50 [22]: 29.5 µM | Activity (Ca-Ski [23]): Active | Activity (PBMC [24]): 72.09%

Structure (SMILES): CC(=O)O[C@H]1CC[C@@]2(C)C(=CC[C@H]3[C@@H]4C[C@H](OC(C)=O)[C@H]([C@H](C)C(=O)CC[C@@H](C)CO)[C@@]4(C)CC[C@@H]32)C1
IC50 (Ca-Ski [19]): 47.1 µM
